Experiments:
OR1A1 (Homo sapiens) = molecular target: T1, OR1A1 (Homo sapiens) (UniProt Q9P1Q5); details: stereoisomer not certain
T1 sequence (whole entry): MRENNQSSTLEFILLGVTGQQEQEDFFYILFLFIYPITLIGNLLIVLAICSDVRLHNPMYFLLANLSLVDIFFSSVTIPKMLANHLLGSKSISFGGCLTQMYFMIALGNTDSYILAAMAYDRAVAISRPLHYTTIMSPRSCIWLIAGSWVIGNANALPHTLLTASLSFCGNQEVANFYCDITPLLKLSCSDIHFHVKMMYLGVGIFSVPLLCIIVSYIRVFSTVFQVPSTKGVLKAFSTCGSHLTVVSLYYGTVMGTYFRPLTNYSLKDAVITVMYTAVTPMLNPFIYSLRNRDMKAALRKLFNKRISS
In short: (§1)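 Each receptor–molecule pair is labelled responsive or non-responsive (inactive) according to whether the original authors judged the measured signal statistically different from baseline. The data were taken from the main text and supplementary material of published papers and checked for typos and inconsistencies. Assay methods differed by source, with transient luciferase assays in mammalian cell lines being common.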

OR1A1 A154T N155S = details: stereoisomer not certain
In short: as §1
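Note: active if original authors judged signal statistically different from baseline.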

`COC(=O)C=Cc1ccccc1` was tested. Which “odorant receptor agonist call” value (OR1A1 (Homo sapiens)) did it give?
Its value is “inactive”.

`CCC=CCCC=CC=O` was tested. Which “odorant receptor agonist call” value (OR1A1 (Homo sapiens)) did it give?
Its value is “inactive”.

With `CCCCCCO` as the compound, how does the “odorant receptor agonist call” value (OR1A1 (Homo sapiens)) read?
Its value is “inactive”.

`CC(=O)c1cnccn1` was tested. Which “odorant receptor agonist call” value (OR1A1 (Homo sapiens)) did it give?
The value was “inactive”.

`Cc1ccc(O)cc1` was tested. Which “odorant receptor agonist call” value (OR1A1 (Homo sapiens)) did it give?
The value was “inactive”.

How did the “odorant receptor agonist call” value (OR1A1 (Homo sapiens)) turn out when `CCCCCC(C)O` (stereo not drawn) was run?
Its value is “inactive”.

How did the “odorant receptor agonist call” value (OR1A1 (Homo sapiens)) turn out when `CCCCC=CC=CC=O` was run?
The value was “inactive”.

For `CCOC(C)OCC`, which “odorant receptor agonist call” value (OR1A1 (Homo sapiens)) is on record?
The value was “inactive”.

With `CCCCCC1=C(C)CCC1=O` as the compound, how does the “odorant receptor agonist call” value (OR1A1 (Homo sapiens)) read?
Its value is “active”.

Which “odorant receptor agonist call” value (OR1A1 (Homo sapiens)) does the source give for `CCCCCCCCS` here?
The value was “active”.

With `CCCCCCC1CCC(=O)O1` (stereo not drawn) as the compound, how does the “odorant receptor agonist call” value (OR1A1 (Homo sapiens)) read?
The value was “inactive”.

With `C=CCSC` as the compound, how does the “odorant receptor agonist call” value (OR1A1 (Homo sapiens)) read?
Its value is “inactive”.

Which “odorant receptor agonist call” value (OR1A1 (Homo sapiens)) does the source give for `CCC(C(=O)O)c1ccccc1` (stereo not drawn) here?
The value was “inactive”.

For `CCCCCC=CC=O`, which “odorant receptor agonist call” value (OR1A1 (Homo sapiens)) is on record?
The value was “inactive”.

With `CCOC(=O)C(C)CC` (stereo not drawn) as the compound, how does the “odorant receptor agonist call” value (OR1A1 (Homo sapiens)) read?
The value was “inactive”.

`CCC=O` was tested. Which “odorant receptor agonist call” value (OR1A1 (Homo sapiens)) did it give?
The value was “inactive”.

For `CCCSSSCCC`, which “odorant receptor agonist call” value (OR1A1 (Homo sapiens)) is on record?
Its value is “inactive”.

Which “odorant receptor agonist call” value (OR1A1 (Homo sapiens)) does the source give for `CCC(C)C=O` (stereo not drawn) here?
Its value is “inactive”.

For `CCCC(C)C=O` (stereo not drawn), which “odorant receptor agonist call” value (OR1A1 (Homo sapiens)) is on record?
The value was “inactive”.

How did the “odorant receptor agonist call” value (OR1A1 (Homo sapiens)) turn out when `CC1=CCC(C(C)(C)S)CC1` (stereo not drawn) was run?
Its value is “inactive”.

For `O=C(O)C=Cc1ccc(O)cc1`, which “odorant receptor agonist call” value (OR1A1 (Homo sapiens)) is on record?
The value was “inactive”.

With `CCCC=CC=O` as the compound, how does the “odorant receptor agonist call” value (OR1A1 (Homo sapiens)) read?
Its value is “inactive”.

For `CC(C)CCCCCCCCCCC=O`, which “odorant receptor agonist call” value (OR1A1 (Homo sapiens)) is on record?
The value was “inactive”.

With `C=CCOC(=O)CCCCCC` as the compound, how does the “odorant receptor agonist call” value (OR1A1 (Homo sapiens)) read?
Its value is “active”.

How did the “odorant receptor agonist call” value (OR1A1 (Homo sapiens)) turn out when `CSSc1ccoc1C` was run?
The value was “inactive”.

Which “odorant receptor agonist call” value (OR1A1 (Homo sapiens)) does the source give for `CCCCC(=O)OCC` here?
Its value is “inactive”.

How did the “odorant receptor agonist call” value (OR1A1 (Homo sapiens)) turn out when `CCOC(=O)CC(C)C` was run?
Its value is “inactive”.

For `CC(=O)Oc1ccccc1`, which “odorant receptor agonist call” value (OR1A1 (Homo sapiens)) is on record?
The value was “inactive”.

With `CCCCC(=O)CC(C)=O` as the compound, how does the “odorant receptor agonist call” value (OR1A1 (Homo sapiens)) read?
Its value is “active”.

For `CCCCC1CCC(=O)O1` (stereo not drawn), which “odorant receptor agonist call” value (OR1A1 (Homo sapiens)) is on record?
The value was “inactive”.

For `CCOC(=O)c1ccccc1`, which “odorant receptor agonist call” value (OR1A1 (Homo sapiens)) is on record?
Its value is “inactive”.

`CN(C)C` was tested. Which “odorant receptor agonist call” value (OR1A1 (Homo sapiens)) did it give?
Its value is “inactive”.

With `CC(=O)c1ccc(C)cc1` as the compound, how does the “odorant receptor agonist call” value (OR1A1 (Homo sapiens)) read?
Its value is “inactive”.

How did the “odorant receptor agonist call” value (OR1A1 (Homo sapiens)) turn out when `CCc1ccc(O)c(OC)c1` was run?
The value was “inactive”.

For `CCC=CCCC=O`, which “odorant receptor agonist call” value (OR1A1 (Homo sapiens)) is on record?
Its value is “inactive”.

`CCCCC(C)=O` was tested. Which “odorant receptor agonist call” value (OR1A1 (Homo sapiens)) did it give?
Its value is “inactive”.

For `O=C([O-])CCC(=O)[O-].[H+].[H+]`, which “odorant receptor agonist call” value (OR1A1 (Homo sapiens)) is on record?
Its value is “inactive”.

How did the “odorant receptor agonist call” value (OR1A1 A154T N155S) turn out when `CC(C)=CCCC(C)CCO` (stereo not drawn) was run?
Its value is “active”.

— the M2OR odorant receptor database
